This is a sample that favours compounds with a hit; in the whole collection about 3.2% have one here.
MEKK2wt PB1 HTS: modulators of MEK5 binding to wildtype MEKK2, primary screen, biochemical, multiplex bead flow cytometry, Alexa488-MEK5. Mitogen-activated protein kinase kinase kinase 2 (Homo sapiens), Q9Y2U5. Alexa488-MEK5 binding to MEKK2 WT; actives lie on both sides. binding response (% of control), % at 10 µM. actives 1.1% (n = 290,000). AID 1531, 2009; in the data active = binding response below about 67% or above about 130%
Pemphigus Ab inh: inhibitors of pemphigus antibody binding to DSG3, primary screen, biochemical, bead-based, flow cytometry, scFv-GFP; Desmoglein-3 (Homo sapiens), P32926; DSG3-coupled beads, scFv-anti-DSG3-GFP binding; stronger effect = lower value; binding (percent of control), % at 10 µM; actives 0.48% (n = 310,000); AID 588358, 2011;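 active = binding more than 3 SD below its plate's average and above zero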;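 note: hits lower antibody fragment binding to DSG3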
Target sequence (P32926 whole entry, looked up, the tested form may be a part): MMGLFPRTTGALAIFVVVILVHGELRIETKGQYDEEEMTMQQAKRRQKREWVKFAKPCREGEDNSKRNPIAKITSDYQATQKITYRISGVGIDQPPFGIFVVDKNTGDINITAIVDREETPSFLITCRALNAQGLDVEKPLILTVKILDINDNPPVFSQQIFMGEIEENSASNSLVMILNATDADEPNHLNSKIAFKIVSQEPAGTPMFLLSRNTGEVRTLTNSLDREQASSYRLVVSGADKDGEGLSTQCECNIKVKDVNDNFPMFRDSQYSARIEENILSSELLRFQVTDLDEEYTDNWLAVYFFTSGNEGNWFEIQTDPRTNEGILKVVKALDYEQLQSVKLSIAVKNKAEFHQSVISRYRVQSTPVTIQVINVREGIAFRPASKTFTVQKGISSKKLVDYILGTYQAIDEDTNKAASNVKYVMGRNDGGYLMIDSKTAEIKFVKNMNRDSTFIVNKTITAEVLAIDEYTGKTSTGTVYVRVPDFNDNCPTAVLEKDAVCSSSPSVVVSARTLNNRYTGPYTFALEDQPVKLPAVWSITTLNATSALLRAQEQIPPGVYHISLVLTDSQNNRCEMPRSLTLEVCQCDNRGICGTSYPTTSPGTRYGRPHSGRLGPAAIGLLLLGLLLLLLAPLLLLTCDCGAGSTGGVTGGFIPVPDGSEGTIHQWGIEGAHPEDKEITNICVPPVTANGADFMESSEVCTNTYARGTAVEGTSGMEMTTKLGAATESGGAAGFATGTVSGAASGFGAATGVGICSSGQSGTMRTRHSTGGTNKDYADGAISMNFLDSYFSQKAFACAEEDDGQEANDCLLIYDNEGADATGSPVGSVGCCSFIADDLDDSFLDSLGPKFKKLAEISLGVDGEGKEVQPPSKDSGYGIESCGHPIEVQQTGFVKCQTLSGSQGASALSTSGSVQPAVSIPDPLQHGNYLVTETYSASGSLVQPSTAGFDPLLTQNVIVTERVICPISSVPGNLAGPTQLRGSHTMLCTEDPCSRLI
Apaf-1 inh: inhibitors of human Apaf-1 apoptosome, primary screen, biochemical, DEVD-Rh110 fluorescence, uHTS | Apoptotic protease-activating factor 1 (Homo sapiens), O14727 | reconstituted apoptosome caspase-3 activity | inhibition, % at 20 µM | actives 0.71% (n = 330,000) | AID 489030, 2010; active = inhibition of at least 40% at 20 µM;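 note: plate controls were DMSO wells for no effect and DEVD-CHO caspase inhibitor wells for full effect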
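Assay system: Apoptosome proteins | Medium: pH 7.5 Hepes buffer with CHAPS, BSA, DTT | Also added: Cytochrome c and DEVD-Rh110 substrate | Times: 30 min plus 50 min, RT | Detection: Rhodamine 110 fluorescence at Ex 480/Em 540 nm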
UBC13 inh: UBC13 polyubiquitin chain formation inhibitors, primary screen, biochemical, TR-FRET, uHTS | inhibition, % at 20 µM | actives 0.47% (n = 330,000) | AID 485273, 2010; in the data active = inhibition above about 45%, passing the limit was not always enough
MEKK3 PB1 HTS: modulators of MEKK3-MEK5 PB1 binding, primary screen, biochemical, wildtype MEKK3, multiplex bead flow cytometry, Alexa488-MEK5. AID 1529, 2009. actives 1.4% (n = 290,000). bead-based flow cytometry, Alexa488-MEK5 binding to MEKK3; actives lie on both sides; 0 = blocked by unlabeled MEK5, 100 = vehicle. Mitogen-activated protein kinase kinase kinase 3 (Homo sapiens), Q99759. binding response (% of control), % at 10 µM;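 active = binding response more than 3 SD above or below the average of its plate-row segment, actives on both sides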;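 note: Alexa488 bead fluorescence after subtracting the streptavidin-only scavenger bead signal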
MEKK2mut PB1 HTS: MEK5 binding signal on mutant MEKK2 PB1, primary screen, biochemical, multiplex bead flow cytometry, Alexa488-MEK5; percent response, % at 10 µM; actives 0.35% (n = 290,000); Alexa488-MEK5 binding to MEKK2 mutant; in the data active = percent response above about 24%, passing the limit was not always enough
MEKK2wt confirm: modulators of MEK5 binding to wildtype MEKK2, confirmation, biochemical, single concentration, multiplex bead flow cytometry; shares compounds with MEKK3 PB1 HTS; Alexa488-MEK5 binding to MEKK2 WT; actives lie on both sides; binding response (% of control), % at 10 µM; actives 2.4% (n = 5,900); AID 1892, 2009; in the data active = binding response below about 16% or above about 210%; inactive = in between
MEKK2mut confirm: mutant MEKK2 PB1-MEK5 binding signal retest – biochemical, single concentration, multiplex bead flow cytometry, confirmation; shares compounds with MEKK3 PB1 HTS; Alexa488-MEK5 binding to MEKK2 mutant; percent response, % at 10 µM; actives 2% (n = 5,900); AID 1893, 2009; in the data active = percent response mostly above about 71%, no sharp cut-off; inactive = mostly below about 38%;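 note: higher means compound restores mutant binding toward wildtype level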
MEKK3-MEK5 inh: MEKK3 wild-type PB1 binding to MEK5, inhibitors, confirmation, biochemical, bead multiplex flow cytometry, single concentration, wildtype | actives 1.8% (n = 5,900) | binding response (% of control), % at 10 µM | Alexa488-MEK5 binding to MEKK3; stronger effect = lower value | shares compounds with MEKK3 PB1 HTS | AID 1894, 2009;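 active = binding response below 72% of control, or above a set upper limit, though filed actives all read lower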;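 note: 100% = DMSO only wells and 0% = binding blocked by excess unlabeled MEK5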
Active calls of the source: *; / = no result shown; ! = a repeat was not active; [ ] = another dose, or the depositor's remark.

SMILES	MEKK2wt PB1 HTS	Pemphigus Ab inh	Apaf-1 inh	UBC13 inh	MEKK3 PB1 HTS	MEKK2mut PB1 HTS	MEKK2wt confirm	MEKK2mut confirm	MEKK3-MEK5 inh
CCCN1CCC(=NNC(=O)CSc2cc(C)c(Br)cc2C)CC1	111	103	1	10	136*	1	115	7	104
Cc1nc2ccccn2c1C(=O)Nc1ccc2c(c1)OCCO2	112	/	2	1	132*	7	105	4	105
O=C(Cn1cnc2ccccc21)N/N=C/c1cccs1	100	99	0	-7	129*	2	105	-2	103
Cc1ccc(S(=O)(=O)N2C[C@H]3n4c(=O)ccc(=O)n4C[C@H](OC(=O)NCC4CCCCC4)[C@@]3(O)C2)cc1	/	111	/	/	/	/	/	/	/
CN(C)CCCN(C(=O)c1ccco1)c1nc2ccc(Br)cc2s1	135	107	-10	8	106	17	/	/	/
O=C(NC(NC(=S)Nc1ccc(Cl)cc1Cl)C(Cl)(Cl)Cl)c1cccc([N+](=O)[O-])c1 (stereo not drawn)	145*	84	17	-19	141*	14	131	17	111
CCc1cc(CNC(=O)C2CCC(=O)N(Cc3ccccc3F)C2)on1 (stereo not drawn)	/	96	/	/	/	/	/	/	/
O=c1cc2c(c(-c3ccccc3)n1Cc1ccccc1)[C@@H](CCO)NC2	/	108	/	/	/	/	/	/	/
CCCCNC(=O)CNC(=S)N(Cc1ccccc1F)C1CCCCC1	112	103	1	-17	131*	0	97	-2	102
CCCC(C)NC(=O)Cc1ccc(Br)cc1 (stereo not drawn)	108	/	9	0	140*	0	102	2	99
Clc1ccccc1N1CCN(Cc2c[nH]c3ccccc23)CC1	/	107	-3	15	/	/	/	/	/
Cc1cccc(Nc2ncnc3c2cnn3C)c1	89	101	-8	-7	97	-9	/	/	/
COc1ccc(/C=C/CN2CCCC(C(=O)c3ccc(OC)c(F)c3)C2)cc1 (stereo not drawn)	140*	96	5	5	105	20	126	11	104
Cc1ccc(-c2nn(-c3ccccc3)cc2/C=C/C(=O)OCC(=O)NC2CC2)o1	116	102	18	20	131*	5	96	-7	89
O=C(CCCCC(=O)NN=Cc1ccc2c(c1)CCC2)NN=Cc1ccc2c(c1)CCC2	/	99	/	/	/	/	/	/	/
NC(N)=N/N=C/c1c(Cl)cccc1Cl	51	116	5	-7	44*![inhibitor]	-13	102	-4	100
CCCc1cc(=O)oc2cc(OCC(=O)NCc3ccccn3)ccc12	97	109	3	-4	99	3	/	/	/
CCOC(=O)/C=C1\SCC(=O)N1CC(=O)Nc1cc(S(=O)(=O)N(C)C)ccc1C	/	96	0	2	/	/	/	/	/
Cc1nn(CCOc2ccccc2)c(=O)n1-c1ccc(Cl)cc1	123	112	-10	0	141*	4	102	-1	103
COc1ccc(NC2CCCN(C(=O)c3cc(CC(C)C)nc(N)n3)C2)cc1 (stereo not drawn)	104	100	14	-6	104	2	/	/	/
CCCCNC(=O)C1CCCN1C(=O)NC1CCCCC1 (stereo not drawn)	3.0*[inhibitor]	105	0	7	2.0*[inhibitor]	0	96	-6	98
CCC(C)NC(=O)c1ccc(NC(=O)CC2SC(N3CCCC3)=NC2=O)cc1 (stereo not drawn)	/	108	0	2	/	/	/	/	/
C/C(N)=C(/C#N)C(=O)COC(=O)c1ccncc1	113	99	4	-9	135*	6	104	2	104
COc1ccc(CCNCC(O)Cn2c3ccccc3c3ccccc32)cc1OC (stereo not drawn)	159*	103	8	27	106	23	165	36	111
CCOc1cc2c(C#N)c(N(CC)CC)nc(N)c2c(N)n1	101	111	29	-15	100	1	/	/	/
SMILES	MEKK2wt PB1 HTS	Pemphigus Ab inh	Apaf-1 inh	UBC13 inh	MEKK3 PB1 HTS	MEKK2mut PB1 HTS	MEKK2wt confirm	MEKK2mut confirm	MEKK3-MEK5 inh
CCN(CC(=O)NCc1cccs1)C(=O)c1ccc(N(C)S(=O)(=O)c2ccc(C)cc2)cc1	/	102	/	/	/	/	/	/	/
COC(=O)c1ccccc1NC(=O)C1CC(=O)N(c2ccc(C)c(C)c2)C1 (stereo not drawn)	127	102	10	4	131*	6	99	-13	102
COc1ccc(OC)c(C(=O)CSc2nnc(C3CC3)n2C2CC2)c1	/	97	/	/	/	/	/	/	/
CCC(C)(C)NC(=O)CN(C(=O)CCC(=O)Nc1nccs1)c1cccc(C)c1	109	118	8	2	105	26*	104	0	102
O=[N+]([O-])c1ccccc1CN1CCN(Cc2ccccn2)CC1	1.0*[inhibitor]	101	-7	-4	2.0*[inhibitor]	-84	97	-3	96
Oc1[nH]c2c(Cl)cc(Cl)cc2c1N=NC(=S)NCC1CCCO1 (stereo not drawn)	81	95	2	-43	98	14	/	/	/
COc1ccccc1N1CCN(C(=O)CCCCCn2c(=O)[nH]c3ccsc3c2=O)CC1	107	92	-12	22	109	-1	/	/	/
Cn1nc(-c2ccc(C(=O)N3CCN(Cc4ccccc4)CC3)cc2)c2ccccc2c1=O	57*[inhibitor]	100	22	-14	52*[inhibitor]	-14	108	3	104

Bioassay records (PubChem)
